From PubChem
GRK2 inh – inhibitors of human GRK2 displacing RNA aptamer; actives 0.59% (n = 330,000); AID 488847; bead flow cytometry, FAM-aptamer displacement from GRK2; inhibition of aptamer binding, % at 10 µM; P25098;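 active = inhibition of aptamer binding above 40%, roughly 3 SD of noise, on plates passing a quality check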;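 also: median bead fluorescence of bound FAM aptamer so fluorescent compounds give negative values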
Rce1 inhib – inhibitors of yeast Ras-converting enzyme; calls only; Q03530; yeast membranes, quenched prenylated peptide cleavage fluorescence; actives 0.27% (n = 290,000); AID 2563;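 active = fall in fluorescence gain of 50% or more versus controls, with final raw signal at or below 3038400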
Target sequence (Q03530 whole entry, looked up): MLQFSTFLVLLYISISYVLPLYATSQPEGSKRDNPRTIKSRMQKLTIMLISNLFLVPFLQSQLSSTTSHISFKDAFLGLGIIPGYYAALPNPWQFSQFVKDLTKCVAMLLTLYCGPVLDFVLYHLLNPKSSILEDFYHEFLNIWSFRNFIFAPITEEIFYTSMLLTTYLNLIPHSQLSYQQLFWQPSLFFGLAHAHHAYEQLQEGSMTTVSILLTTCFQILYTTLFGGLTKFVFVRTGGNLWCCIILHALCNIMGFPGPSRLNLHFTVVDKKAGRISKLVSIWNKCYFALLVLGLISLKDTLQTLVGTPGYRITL
SKN-1 block – C. elegans SKN-1 inhibition. C. elegans VP596 Pgst-4::GFP/RFP ratio, acrylamide-induced, 24 h. actives 0.49% (n = 360,000). inhibition, % at 21.8 µM;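 active = interference check ratio from 0.5 to 1.5 plus GFP to RFP signal ratio inhibition reaching or exceeding a fixed threshold, cut at about 30% in these data, passing the limit was not always enough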
Myeloid diff MLP – myeloid differentiation induction; ER-HoxA9 myeloid progenitors, lysozyme-GFP differentiation, flow cytometry; calls only at 10 µM; actives 1% (n = 360,000); AID 624256;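 active = normalized GFP-positive differentiation at or above the plate's own cutoff, the solvent-only control mean plus 3 SD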;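 also: cells exposed to compound for four days before flow analysis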
Rin1 Abl inh – human Rin1-Abl interaction inhibition; P00519+Q13671; TR-FRET Rin1/Abl binding, biochemical; inhibition, % at 7.35 µM; actives 0.4% (n = 360,000); AID 588664; in the data active = inhibition above about 5%, passing the limit was not always enough
T cell HTS – T cell immune modulators affecting CD8 T cell-vesicle binding. AID 2052. actives 0.068% (n = 330,000). response (vesicle binding), % at 7 µM. 2C CD8+ T cell-vesicle binding, flow cytometry; active compounds read low;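 active = response, share of CD8 T cells binding vesicles, and their 90th percentile fluorescence all below set limits, cut at about 80% in these data, passing the limit was not always enough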;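 also: values below 100% mean blocked vesicle binding to the CD8+ T cells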
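material = purified 2C TCR transgenic mouse naive CD8+ T cells | controls = Unloaded micro-vesicles (low), QL9 vesicles with 0.7% DMSO (high) | detection = cytometric PE anti-B7-1 and Alexa647 anti-CD8 signals after 1% paraformaldehyde fixation | incubation = binding step 1.5 h, 37 °C, antibody labelling 20 min, ice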
Numbers stand for hits. The list is not random: actives were taken first. Their share in the collection is about 2.6%.

O=C(CCc1ccccc1)Oc1ccccc1[N+](=O)[O-] was read as GRK2 inh inactive and T cell HTS inactive.
For Cn1c(SCC(=O)CC(=O)Nc2ccccc2)nnc1-c1ccc(O)cc1 the results were GRK2 inh inactive, SKN-1 block inactive, Myeloid diff MLP inactive, Rin1 Abl inh inactive and T cell HTS inactive.
For COC(=O)c1cc2c(ccc3ccccc32)oc1=O the results were GRK2 inh inactive, Rce1 inhib inactive, SKN-1 block inactive, Myeloid diff MLP inactive, Rin1 Abl inh inactive and T cell HTS inactive.
CC(O)Cn1c(N2CCCC2)nc2c1c(=O)[nH]c(=O)n2C (centres undefined) was read as GRK2 inh inactive, Rce1 inhib inactive, SKN-1 block inactive, Myeloid diff MLP inactive, Rin1 Abl inh inactive and T cell HTS inactive.
For CCc1ccc(-c2cc(C)no2)cc1S(=O)(=O)N1CCN(c2ccc(F)cc2)CC1 the results were GRK2 inh inactive, Rce1 inhib inactive, SKN-1 block inactive, Myeloid diff MLP active, Rin1 Abl inh inactive and T cell HTS inactive.
Screening CCOc1ccc(NC(=O)CCN2CCN(C)CC2)cc1 returned GRK2 inh inactive, Rce1 inhib inactive, SKN-1 block 37, Myeloid diff MLP inactive, Rin1 Abl inh inactive and T cell HTS inactive.
`CN1CCC[C@H]1CCNc1ccc2c(=O)c3ccccc3n(C)c2c1` gave SKN-1 block inactive, Myeloid diff MLP active and Rin1 Abl inh inactive.
Screening O=C(CCSc1ccc(Cl)cc1)NC12CC3CC(CC(C3)C1)C2 returned GRK2 inh inactive, Rce1 inhib active, SKN-1 block inactive, Myeloid diff MLP inactive, Rin1 Abl inh inactive and T cell HTS inactive.
COc1ccc(-n2c(O)c(/C=N/NS(=O)(=O)c3ccc(C)c([N+](=O)[O-])c3)c3ccccc3c2=O)cc1OC was read as GRK2 inh inactive, SKN-1 block inactive, Myeloid diff MLP inactive, Rin1 Abl inh inactive and T cell HTS inactive.
O=C(CCC(=O)N(CC(=O)NC1CCCCC1)Cc1cccs1)Nc1nccs1 was read as GRK2 inh inactive, Rce1 inhib inactive, SKN-1 block inactive, Myeloid diff MLP inactive, Rin1 Abl inh inactive and T cell HTS inactive.
Screening CNC(=S)N/N=C/c1cn(Cc2c(F)cccc2Cl)c2ccccc12 returned GRK2 inh inactive, Rce1 inhib active, SKN-1 block inactive, Myeloid diff MLP inactive, Rin1 Abl inh inactive and T cell HTS inactive.
Screening Clc1ccc(CSc2ccc(-c3cccnc3)nn2)cc1 returned GRK2 inh inactive, Rce1 inhib inactive, SKN-1 block 37, Myeloid diff MLP active, Rin1 Abl inh inactive and T cell HTS inactive.
O=C(O)c1c(-c2ccccc2)c(-c2ccccc2)nc2ccccc12 was read as GRK2 inh inactive, Rce1 inhib inactive, SKN-1 block inactive, Myeloid diff MLP inactive, Rin1 Abl inh inactive and T cell HTS inactive.
Screening O=S(=O)(Nc1nc2ccccc2nc1NCc1ccco1)c1cccs1 returned GRK2 inh inactive, Rce1 inhib inactive, SKN-1 block inactive, Myeloid diff MLP active, Rin1 Abl inh inactive and T cell HTS inactive.
Screening O=C(CSc1nnc(-c2ccncc2)o1)Oc1ccccc1 returned GRK2 inh inactive, Rce1 inhib inactive, SKN-1 block inactive, Myeloid diff MLP inactive, Rin1 Abl inh inactive and T cell HTS inactive.
`CCCCN(C)CCNC(=O)c1cc2c(-c3cccc(OC)c3)nn(C)c2s1` gave GRK2 inh inactive, Rce1 inhib active, SKN-1 block inactive, Myeloid diff MLP inactive, Rin1 Abl inh inactive and T cell HTS inactive.
`CC12CCC(=O)N1C(C(=O)NNC(=O)c1cccc(Cl)c1)CS2` (centres undefined) gave GRK2 inh inactive, Rce1 inhib inactive, SKN-1 block inactive, Myeloid diff MLP inactive, Rin1 Abl inh inactive and T cell HTS inactive.
Screening Cc1cc(NC(=O)Cn2nc(C(F)(F)F)c3c2CCC3)no1 returned GRK2 inh inactive, Rce1 inhib inactive, SKN-1 block inactive, Myeloid diff MLP inactive, Rin1 Abl inh inactive and T cell HTS inactive.
For Cc1sc(NC(=O)C2=COCCO2)nc1-c1ccc(Cl)cc1 the results were GRK2 inh inactive, Rce1 inhib inactive, SKN-1 block 38.6, Myeloid diff MLP inactive, Rin1 Abl inh inactive and T cell HTS inactive.
Screening COc1ccc(CN2C(=O)C(C)Nc3ncnc(N4CCN(c5ccccn5)CC4)c32)cc1 (centres undefined) returned GRK2 inh inactive, SKN-1 block inactive, Myeloid diff MLP inactive, Rin1 Abl inh inactive and T cell HTS 0.0.
Screening CCN(CC)Cc1ccc(NC(=O)c2sc3cc(Cl)ccc3c2Cl)cc1 returned GRK2 inh inactive, Rce1 inhib inactive, SKN-1 block 51.4, Myeloid diff MLP active, Rin1 Abl inh inactive and T cell HTS inactive.
`CC(C)NCC(O)COCCOc1ccc(Br)cc1` (centres undefined) gave GRK2 inh inactive, Rce1 inhib active, SKN-1 block inactive, Myeloid diff MLP inactive, Rin1 Abl inh inactive and T cell HTS inactive.
`Cc1ccc(S(=O)(=O)N2C(=O)CCC2C(=O)O/N=C(\N)c2cccc([N+](=O)[O-])c2)cc1` (centres undefined) gave GRK2 inh inactive, Rce1 inhib inactive, SKN-1 block inactive, Myeloid diff MLP inactive, Rin1 Abl inh inactive and T cell HTS inactive.
`Cc1ccc(C)c(S(=O)(=O)N2CCCC2CNC(=O)C(=O)NCc2ccccn2)c1` (centres undefined) gave GRK2 inh inactive, Rce1 inhib inactive, SKN-1 block inactive, Myeloid diff MLP inactive, Rin1 Abl inh inactive and T cell HTS inactive.
Cc1onc(-c2ccccc2)c1C(=O)NC(=S)NNC(=O)c1ccc(O)cc1O was read as GRK2 inh inactive, Rce1 inhib inactive, SKN-1 block inactive, Rin1 Abl inh inactive and T cell HTS inactive.
`COc1ccc(C=O)cc1COc1c(F)c(F)cc(F)c1F` gave GRK2 inh inactive, Rce1 inhib inactive, SKN-1 block inactive, Myeloid diff MLP active, Rin1 Abl inh inactive and T cell HTS inactive.
For O=C(/C=C/c1ccc(S(=O)(=O)N2CCOCC2)cc1)NCCc1ccc(C(F)(F)F)cc1 the results were GRK2 inh inactive, SKN-1 block inactive, Myeloid diff MLP inactive, Rin1 Abl inh inactive and T cell HTS inactive.
O=C(Nc1ccccc1Cl)c1cc(C2CCCN(C(=O)C3CCCCC3)C2)on1 (centres undefined) was read as SKN-1 block inactive, Myeloid diff MLP inactive and Rin1 Abl inh inactive.
`CC12CCC(c3nnc(SCc4ccc(Cl)cc4)nc31)C2(C)C` (centres undefined) gave GRK2 inh inactive, Rce1 inhib inactive, SKN-1 block inactive, Myeloid diff MLP inactive, Rin1 Abl inh inactive and T cell HTS inactive.
Screening CC(Sc1nc2ccccc2[nH]1)C(=O)NC1CCCCC1C (centres undefined) returned GRK2 inh inactive, Rce1 inhib inactive, SKN-1 block inactive, Myeloid diff MLP inactive, Rin1 Abl inh inactive and T cell HTS 49.
For O=C(CN(Cc1ccccc1Cl)C(=O)CNS(=O)(=O)c1ccccc1)NCC1CCCO1 (centres undefined) the results were GRK2 inh inactive, Rce1 inhib inactive, SKN-1 block inactive, Myeloid diff MLP inactive, Rin1 Abl inh inactive and T cell HTS inactive.
